# According to ChEMBL document CHEMBL4513216, “Probing the Open Global Health Chemical Diversity Library for Multistage-Active Starting Points for Next-Generation Antimalarials” (ACS Infect Dis, 2020):
# Test: Toxicity liver stage against HepG2, at 10uM
# Format: cell-based
# Design: test concentration 10 uM, cell line HepG2-A16-CD81EGFP
# Conditions: human, HepG2-A16-CD81EGFP cells; read-out: INHIBITION
# Outline: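 Uninfected HepG2-A16-CD81EGFP cells, 3 × 10^3 per well, 1536-well, plated on prespotted compound at 10 μM final, parasite-free screening media added to match infected plates; puromycin 10 μM positive, DMSO 0.5% negative; run in parallel with 48 h PbLuc assay at 37 °C, 5% CO2; viability by CellTiter-Glo luminescence, normalized to controls.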
row,Structure (SMILES),cytotoxicity at 10 µM
1,COc1ccc(C(=O)Nc2c(C)nc3cccc(C)n3c2=O)cc1,8.1%
2,O=C(Nc1nc2c(s1)CN(S(=O)(=O)C1CC1)CC2)c1ccc(=O)[nH]c1,-11.1%
3,c1cncc(COCC2CNCc3nccn3C2)c1 (stereo not drawn),14.2%
4,CN(C)c1ccc2c(c1)CN(C(=O)c1cnccn1)C2c1cnco1 (stereo not drawn),3.55%
5,CC(C)OC[C@H]1CCC[C@]12CN(S(=O)(=O)C1CC1)CCO2,-2.51%
6,CC(C)(C)C(=O)N1CCC2(CC1)CC(Oc1ccccc1)CO2 (stereo not drawn),4.12%
7,c1cncc(CN2CCn3cc(Cn4cccn4)nc3C2)c1,4.93%
8,O=c1[nH]cnc2[nH]c(N3CCOCC3)nc12,2.9%
9,CC(=O)N1[C@H](Cn2cncn2)C[C@@H]2CN(c3ccc(C)nn3)CC[C@@H]21,-13.4%
10,O=C(Cn1cc(Cl)cn1)NCCN1CCC(O)(c2ccc(F)cc2)CC1,3.41%
11,CCC(CC)C(=O)N1CCCc2c(cnn2C)C1,6.55%
12,O=C(c1cnccn1)N1CCCC(Cc2ccccn2)C1 (stereo not drawn),6.95%
13,COCC(=O)N1CCCC1c1ccnc(Nc2cnccn2)n1 (stereo not drawn),-4.3%
14,CNc1cncc(C2CCCN(S(C)(=O)=O)C2)n1 (stereo not drawn),3.19%
15,CN(Cc1cscn1)Cc1cc2c(cc1Br)OCO2,-4%
16,Cc1ccnc2c1NC(=O)CN2C(=O)CCC(F)(F)F,-15%
17,CSCc1cc(F)ccc1CNC(=O)N1CCC[C@@H]1CO,4.8%
18,Cc1cc(CN(C)S(=O)(=O)N2CCCC2c2ccc(C)o2)no1 (stereo not drawn),3.33%
19,Cc1cc(S(C)(=O)=O)c(C)c(S(=O)(=O)N2CCN(C)CC2)c1,11.7%
20,CCCn1nnnc1CSCc1cn2c(C)cccc2n1,8%
21,CCC(=O)N1CCN(C(=O)NC2CCc3ccccc3C2)CC1 (stereo not drawn),-15.9%

row,Structure (SMILES),cytotoxicity at 10 µM
1,Cc1cc(C)n(-c2cncc(N3CCN(C(=O)C(C)(C)C)CC3)n2)n1,-3.22%
2,O=C(CN1CCCC1Cn1cncn1)NC(C1CC1)C1CC1 (stereo not drawn),-12.8%
3,Cc1nnnn1-c1ccc(CC(=O)N2CCOCC(O)C2)cc1 (stereo not drawn),-7.46%
4,CCn1c(C2CCNCC2)nn(CCn2cncn2)c1=O,-6.26%
5,O=S(=O)(CC1CC1)c1ncc(CN2CCOCC2)n1CC1CCCO1 (stereo not drawn),-3.06%
6,Cc1c(C(C)NC2CCCC2)cnn1-c1ccc(F)cc1F (stereo not drawn),4.91%
7,Cc1nc(O)cc(CN2CCC=C(CN(C)C(=O)c3ccco3)C2)n1,8.82%
8,CCCc1noc(C2CC(=O)N(C(C)(C)C)C2)n1 (stereo not drawn),0.0198%
9,COc1ccc(CCNC(=O)N2CCN(C)[C@@H]3CS(=O)(=O)C[C@@H]32)cc1,6.05%
10,CN(Cc1nncn1C)C(=O)c1cc(COc2ccccc2F)[nH]n1,2.14%
11,CCN(Cc1ccncc1)C(=O)C1COc2c(cccc2OC)C1 (stereo not drawn),3.4%
12,O=C1NCCN(C(=O)CN2CCOC2=O)C1c1cccc(F)c1 (stereo not drawn),8.91%
13,NCCc1nc(N[C@@H](CO)c2ccccc2)c2ccccc2n1,9.24%
14,Cc1nn(C)c(Oc2ccc(Cl)cc2)c1CN1CCC(CN)C1 (stereo not drawn),-7.52%
15,CCc1oc(C(=O)NCCc2cc(O)nc(C)n2)cc1CN1CCCC1,13.1%
16,COc1cc(-c2ccc(F)c3c2OC(CN)C3)cc(OC)c1OC (stereo not drawn),1.35%
17,CNC(=O)CN(C)c1nc(-c2ccncc2)nc2c1CCN(C(C)=O)C2,-5.13%
18,CCn1nc(C)c(CCn2ccnc2-c2cc3n(n2)CCCNC3)c1C,-2.1%
19,COc1ccc(F)cc1C(C(=O)O)N1CCSCC1 (stereo not drawn),-4.2%
20,O=C(c1ccc2c(c1)OCO2)N1CCC(Nc2cccnn2)CC1,-15.6%
21,CCOc1ccnc(N2CCN(C(=O)c3ccc(OC)cc3)CC2)n1,-15.6%

row,Structure (SMILES),cytotoxicity at 10 µM
1,CN(CC(=O)NCc1ccccn1)C1CCCN(c2cccnn2)C1 (stereo not drawn),-9.06%
2,CC1CN(C)c2ccccc2N(C(=O)c2ccc(=O)n(C)c2)C1 (stereo not drawn),-3.51%
3,O=C(NCCn1ccnc1)N1CCCC1c1ccncc1 (stereo not drawn),-10.9%
4,CC(Cn1ccnc1)NC(=O)N1CCN(Cc2ccsc2)CC1 (stereo not drawn),-6.33%
5,CC(C)(C)C(O)CN1CCN(C(=O)c2ccc3c(c2)COC3)CC1 (stereo not drawn),-2.42%
6,CCc1noc(C)c1C(=O)N1CCCC1c1c(C)nn(C)c1C (stereo not drawn),-6.97%
7,c1coc(-c2noc(CN3CCCC3Cn3cncn3)n2)c1 (stereo not drawn),-0.282%
8,CN(Cc1ccsc1)C(=O)Nc1ccc(S(C)(=O)=O)cc1,-4.77%
9,CCOc1ccnc(N2CCN(C(=O)c3cnc[nH]3)CC2)n1,-2.06%
10,CCc1nc(CN(C)CC(N)=O)cs1,-8.9%
11,CC(C)c1nc(CN(CC(N)=O)C(C)C)cs1,-14.4%
12,Cc1cccc(C(=O)N2CCN(C(=O)Cc3ccccn3)CC2)c1C,-12.3%
13,Cn1cc(C(=O)CC2CCCN2C(=O)c2c[nH]c3ccccc23)cn1 (stereo not drawn),-1.39%
14,CN(C)CCN1CCC(CNCc2c[nH]nc2C(C)(C)C)CC1,-3.21%
15,CCOCCN1CCN(CC(=O)N2CCCC2)CC1CC (stereo not drawn),-2.47%
16,Cc1nc(C)n(C2CCCN(C(=O)c3cn4cccnc4n3)C2)n1 (stereo not drawn),-0.776%
17,COCCCC(=O)N1CCC(Nc2cccnn2)CC1,-3.69%
18,Cc1cnn(CC2CCCN2C(=O)c2cccnc2-n2cncn2)c1 (stereo not drawn),-3.29%
19,CC(C)(C)c1nc(CN2CCCC2CCc2ccccc2)no1 (stereo not drawn),-5.95%
20,CCn1cnnc1CNC(=O)N1CCN(c2cccc(OC)c2)CC1,-8.62%
21,Cc1ccc(NC2CCN(C(=O)c3ccsc3)CC2)nn1,-9.08%

row,Structure (SMILES),cytotoxicity at 10 µM
1,Cc1cc(CN(C)C(=O)c2cc3c([nH]c2=O)CCCC3=O)no1,-3.59%
2,COc1ccccc1C1(C(=O)NCCN2CCOCC2)CCOCC1,-11.6%
3,O=C(CCCOc1ccccc1Cl)N1CCCC(n2cncn2)C1 (stereo not drawn),-0.0868%
4,CCc1nc(CN2CCCC(NCc3nc4cccnc4[nH]3)C2)no1 (stereo not drawn),1.92%
5,CN1CCOC(CNCc2nc(-c3ccccc3)cs2)C1 (stereo not drawn),-11.5%
6,COc1ncccc1NC(=O)C1CCN(S(C)(=O)=O)CC1,-5.74%
7,COC(=O)N1CCCN(C(=O)NCc2ccc(Cl)s2)CC1,1.76%
8,CCn1c(C)nnc1CN(C)C1CCN(CCn2cccn2)C1 (stereo not drawn),1.49%
9,CCc1nc(C2CCCN2Cc2nccn2Cc2ccccc2)no1 (stereo not drawn),0.89%
10,COc1cccc(-c2nc(CNCCn3cccn3)cs2)c1,2.43%
11,c1csc(CN2C[C@@H]3COC[C@]3(COCc3ccncc3)C2)c1,18%
12,COc1cccc(CN2CCC3(CCN(c4ncc(C)cn4)CC3)C2)c1,-6.5%
13,COc1ccc(CN2CCOC3(CCCN(c4nnc(C)o4)C3)C2)cc1 (stereo not drawn),-23.6%
14,CN(C)S(=O)(=O)N1C[C@H]2CCC[C@@]2(COCc2ccccn2)C1,0.718%
15,CCN1CCn2c(C)cnc2C12CCN(C(=O)c1ccc(Cl)cc1)CC2,1.22%
16,CNCCc1nc2cc(Cl)ccc2[nH]1,21.2%
17,O=C(NCc1ccccn1)[C@H]1COC[C@H]2CN(Cc3ccoc3)C[C@H]21,1.54%
18,CC1N(CC2CC2)C(=O)COC12CCN(Cc1nccs1)CC2 (stereo not drawn),-8.19%
19,Cc1ccc2c(n1)N(CC1CC1)CCN(Cc1ccco1)C2,2.75%
20,c1cncc(COC[C@H]2CC[C@H]3[C@H](CCN3Cc3cccs3)O2)c1,3.45%
